# Measurements as given in ChEMBL document CHEMBL1122158, “Agents with potential specificity against melanotic melanoma” (1982).
# Columns and labels:
# [1] = tested on: B16; test: In vivo antitumor activity against B-16 Melanoma after intraperitoneal tumor implantation and then intraperitoneal administration of 100 mg/kg of dose; format: functional, Mus musculus
# Outline: (§1)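 B-16 melanoma was implanted intraperitoneally and dosed per NCI protocols. Intraperitoneal treatment began 24 h after implant and was given once daily on days 1-9. Activity was expressed as % T/C, with T/C ≥ 125% taken as statistically significant.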
# [2] = tested on: B16; test: In vivo antitumor activity against B-16 Melanoma after intraperitoneal tumor implantation and then intraperitoneal administration of 150 mg/kg of dose; format: functional, Mus musculus; outline: as §1
# [3] = tested on: B16; test: In vivo antitumor activity against B-16 Melanoma after intraperitoneal tumor implantation and then intraperitoneal administration of 75 mg/kg of dose; format: functional, Mus musculus; outline: as §1
# [4] = tested on: KB; test: In vitro effective dose that causes 50% inhibition of growth of KB cell line - human epidermoid carcinoma of the nasopharynx; format: functional; conditions: read-out: ED50 (the source's name)
# [5] = tested on: M2R; test: In vitro effective dose that causes 50% inhibition of growth of M2R cell line - amelanotic melanoma; format: functional; conditions: Mus musculus, in the assay text read “melanotic melanoma” for “amelanotic melanoma”, read-out: ED50 (the source's name)
# Outline: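 1 × 10^4 cells seeded in a 1:1 DMEM/Ham's F-12 medium with 1.2 g/L NaHCO3, 15 mM HEPES and 10% fetal bovine serum, at 37 °C in 5% CO2. After 24 h, the medium was replaced with fresh medium holding the test agent at various concentrations. Growth was followed for at least 3 more days by trypsinizing and Coulter counting. Net cell increase was expressed as % of control when controls had grown 8-fold.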
# [6] = tested on: A2 (Mus musculus); test: In vitro effective dose that causes 50% inhibition of growth of A2 cell line - amelanotic melanoma; conditions: read-out: ED50 (the source's name)
# [7] = tested on: PS; test: In vitro effective dose that causes 50% inhibition of growth of PS cell line - P388 lymphocytic leukemia; conditions: Mus musculus, read-out: ED50 (the source's name)
EC50 [4] [µM],EC50 [6] [µM],EC50 [7] [µM],Structure (SMILES),T/C [1] [%],T/C [2] [%],T/C [3] [%],EC50 [5] [µM]
300,> 100,300,NC(CCCNc1cccc(O)c1)C(=O)O (stereo unspecified),87,82,104,> 100
140,54,32,NC(CNc1ccc(O)cc1)C(=O)O (stereo unspecified),103,101,111,24
120,22,9.5,NC(CCCNc1ccc(O)cc1)C(=O)O (stereo unspecified),98,106,122,13
